# According to ChEMBL document CHEMBL4513216, “Probing the Open Global Health Chemical Diversity Library for Multistage-Active Starting Points for Next-Generation Antimalarials” (ACS Infect Dis, 2020):
# Test: Toxicity liver stage against HepG2, at 10uM
# Assay type: cell-based
# Design: test concentration 10 uM, cell line HepG2-A16-CD81EGFP
# Conditions: human, HepG2-A16-CD81EGFP cells; read-out: INHIBITION
# Method in brief: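 Uninfected HepG2-A16-CD81EGFP cells, 3 × 10^3 per well, 1536-well, plated on prespotted compound at 10 μM final, parasite-free screening media added to match infected plates; puromycin 10 μM positive, DMSO 0.5% negative; run in parallel with 48 h PbLuc assay at 37 °C, 5% CO2; viability by CellTiter-Glo luminescence, normalized to controls.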
row,SMILES,cytotoxicity at 10 µM [%]
1,Cc1ccc(-c2ccccc2CC2(C(=O)NC(C)C)CCCNC2)cc1 (configuration not stated),2.73
2,COc1ncccc1CNC(=O)c1cccc(C)n1,-1.58
3,Cc1csc(C2CCCCN2C(=O)c2cc(C3CC3)[nH]n2)n1 (configuration not stated),-11.6
4,COc1cccc2sc(N3CC(OC(C)=O)C3)nc12,-6.67
5,Cc1cc(NC2CCN(CC3CCCO3)CC2)n2nc(C)c(C)c2n1 (configuration not stated),8.96
6,O=C1CO[C@H]2CN(Cc3c[nH]c4ccccc34)C[C@H]2N1,1.61
7,Cc1nn(-c2ccccc2)cc1C(=O)N1CCCC(n2cccn2)C1 (configuration not stated),1.3
8,Cc1sc(Br)cc1S(=O)(=O)NCCCN,0.973
9,O=C([C@H]1C[C@H]2CN(c3ncc(F)cn3)C[C@@H]1O2)N1CCOCC1,-109
10,CC(C)NS(=O)(=O)c1ccccc1CNCc1cccc(O)c1,-7.19
11,O=S(=O)(c1cccnc1)N1CCN(CCn2ccnc2)CC1,-31.2
12,CNC(=O)c1cccnc1Oc1ccccc1,2.84
13,Cc1ncsc1C(=O)NCC1SCCc2ccccc21 (configuration not stated),-8.21
14,Cn1nc(Cn2cccc2)c2c1CN(Cc1ccoc1)C2,2.96
15,Cc1ccc(CN2C[C@@H]3CCCO[C@@H]3[C@H](N(C)Cc3ccco3)C2)o1,6.43
16,COc1cc(CNCc2c(C)nn(C)c2N(C)C)ccn1,-9.48
17,C[C@@H]1CN(C(=O)c2cnc(C3CC3)nc2)CC[C@@]1(O)C1CCOCC1,-13.9
18,CC(C)n1cc(C(=O)NCCCc2csc(N)n2)cn1,-4.36
19,CCSCCC(C)N(C)C(=O)c1cc(C)on1 (configuration not stated),-7.32
20,Cc1cc(C(=O)N2CC[C@@H]3CN(c4ncccn4)CCO[C@@H]3C2)c(C)o1,3.52
21,COC[C@@H]1CCC[C@]12CN(Cc1ccco1)CCO2,-4.89
22,Fc1cnc(N2C[C@H]3CCC[C@@]3(COc3ccccn3)C2)nc1,15.6
23,Cc1cc2nc(C(C)C)cc(N3CCSCC3)n2n1,3.24

row,SMILES,cytotoxicity at 10 µM [%]
1,c1cn2c(n1)CNCC(COCC1CC1)C2 (configuration not stated),17.4
2,COc1ccc(C(=O)NCCc2nnc3ccccn23)c(OC)c1,9.6
3,Cc1cccnc1N1CCN(C(=O)CCc2cn3ccccc3n2)CC1,-6.21
4,O=C1CCCN1Cc1ncn2c1CN(C(=O)Cc1cccs1)CCC2,5.26
5,CC1CCN(C(=O)C2CCN(c3ccc(Cl)cc3C#N)CC2)CC1,11.8
6,Cc1ccc(N2CCO[C@H]3CN(Cc4ccoc4)C[C@H]32)nn1,-70.7
7,Cc1oc(-c2ccco2)nc1CNC1CCCN(c2cccnn2)C1 (configuration not stated),-2.87
8,COCC(=O)N1CCN(Cc2cc(F)cc(Br)c2)CC1,15.8
9,CN(Cc1ccco1)c1ccc(-c2nccn2C)nn1,-0.447
10,Cc1ccc(NC2CCN(C(=O)c3ccc(F)cc3Cl)CC2)nn1,-14.1
11,CN(CC1CC1)c1ccc2ccc(C(=O)NC3CCCCC3)cn12,-0.567
12,CN(C)c1ccc(C(CNS(=O)(=O)c2cccs2)N2CCCC2)cc1 (configuration not stated),2.31
13,Cc1cnc2c(c1NCc1ccncc1)c(=O)n(C)c(=O)n2C,-10.7
14,CNc1ncc(C(=O)N2CCC(CCc3ccccc3)CC2)cn1,13.1
15,Cc1cnn(CC2CCCN2CC(=O)Nc2cc(C)no2)c1 (configuration not stated),2.27
16,COc1ccsc1C(=O)N1CCCN(Cc2cscn2)CC1,-9.12
17,CN(C)Cc1cn2c(n1)CN(C(=O)Cc1ccsc1)CC2,-136
18,CC1CCN(CCNC(=O)C2CCN(S(N)(=O)=O)CC2)CC1,17.9
19,O=C(CCC1CCCO1)NCCc1ccccn1 (configuration not stated),-43.2
20,Cc1ccc(F)c2c1CCCN2Cc1cc(=O)n(C)c(=O)n1C,13.6
21,CCOc1ccccc1-n1c(C2CC2)n[nH]c1=O,1.12
22,CNc1ncccc1C(=O)N1CCCC2(C1)C(=O)N(C)c1ccccc12 (configuration not stated),-5.27
23,Cc1cc(C)n(CC2CCCN2CCC(=O)Nc2cc(C)on2)n1 (configuration not stated),1.44

row,SMILES,cytotoxicity at 10 µM [%]
1,CC(C)CCNC(=O)C(c1cccc(F)c1)N(C)C (configuration not stated),-5.77
2,COCC1CCN(CCCc2cn[nH]c2)CC1,11.3
3,Cn1cnc(S(=O)(=O)N2CCN(CC3CC3)c3ncccc3C2)c1,-160
4,Cn1c(C(=O)NC(Cc2ccsc2)c2cccnc2)cc(=O)n(C)c1=O (configuration not stated),2.61
5,CN(C)Cc1nnc(C2CCN(C(=O)CCc3cccs3)CC2)n1C,-15.9
6,CC(=O)N1CCCn2nc(CNS(=O)(=O)c3cc(C)cs3)cc2C1,-9.58
7,CCC(C(=O)NCc1ccncc1)N(c1ccc(OC)cc1)S(C)(=O)=O (configuration not stated),-10.2
8,CC(C)NC(=O)c1nc2c(s1)CCCN2c1ccccc1,4.29
9,CCc1ccc(CN2CCC3(CCCN(C(=O)c4cnccn4)C3)C2)o1 (configuration not stated),-127
10,c1nc(COCC2CC2)c2n1CCCN(CC1CC1)C2,-4.77
11,O=C(NCCCNC(=O)c1ccccc1)Nc1ccc(F)cc1F,5.55
12,Cc1cc(C(=O)N(C)S(C)(=O)=O)ccc1F,-38.4
13,Cc1nn(C)cc1C(=O)N1CCC(CSc2ccccc2)C1 (configuration not stated),2.84
14,N#Cc1ccc(CN2CCN(Cc3ccncc3Cl)CC2=O)cc1,6.43
15,Cc1ccc(CN2CCN(CC(=O)Nc3ccc4nsnc4c3)CC2)o1,-17.5
16,O=C1CC(N(C(=O)c2ccccc2Br)C2CC2)C(=O)N1 (configuration not stated),10.3
17,CC(=O)NCCc1ccc(S(=O)(=O)Nc2ccc(C)c(F)c2)s1,5.72
18,CSc1cccc(CNC(=O)C2CC(=O)N(CCN(C)C)C2)c1 (configuration not stated),-4.15
19,Cc1nn(C)cc1Cn1cc(Cl)c(N)n1,-5.61
20,CCc1n[nH]c(C2CN(C(=O)c3ccc4c(c3)CCCC4)CCO2)n1 (configuration not stated),-16.1
21,CC(C)Cn1cc2nc(N3CCCC3)[nH]cc-2c1=O,9.6
22,COCc1cc(CNc2cnn(CC(F)F)c2)ccc1OC,-7.58
23,Cc1nccc(-c2cccc(NCC(=O)N3CCOC(C)C3)c2)n1 (configuration not stated),-0.776

row,SMILES,cytotoxicity at 10 µM [%]
1,CN(Cc1ccccc1F)C(C(N)=O)c1ccccc1 (configuration not stated),-2.09
2,Cc1nn(C)cc1CN1CCCC1c1cccc(Nc2nccs2)n1 (configuration not stated),4.25
3,CN(C)C(=O)c1cc2c(s1)CCN(C(=O)CCCN1CCCCC1)C2,-41.4
4,Cc1cccc(OCCC(=O)N2CCN(S(=O)(=O)N(C)C)CC2)c1C,2.66
5,Cc1nc(N2CCN(C(=O)c3ccncc3)CC2)c2c(n1)c(C)nn2C,10.3
6,CCCc1nc(C(C)(C)NC(=O)C2CC(=O)N(C3CCCC3)C2)no1 (configuration not stated),-0.734
7,CC(C)CCn1cc(C(C(=O)O)N2CCC(c3ccncc3)CC2)cn1 (configuration not stated),3.34
8,CCN1C(=O)C(c2ccccc2)CC12CCN(S(C)(=O)=O)CC2 (configuration not stated),3.2
9,O=c1[nH]c2cc(S(=O)(=O)N3CCC(c4ccsc4)CC3)ccc2o1,-9.69
10,O=C1NCC(C(=O)NCc2ccccc2CN2CCOCC2)N1 (configuration not stated),3.64
11,CC(=O)N1CCCC1c1ccc(C(=O)N2CCOCC2)s1 (configuration not stated),6.92
12,COCc1noc(CCNc2nc(CC3CC3)nc3c2CCNCC3)n1,-4.1
13,N#Cc1c(Cl)nsc1NCc1ccc(N2CCC(CO)CC2)cc1,-4.73
14,CCC[C@H]1CN(c2nc(CO)cs2)C[C@@H]1NC(=O)C1(COC)CC1,-2.87
15,Cc1cc(-c2cnn(CCNC(=O)c3cc[nH]n3)c2C2CC2)on1,-13.6
16,COc1ccc(OCCCN(C)C(=O)C2CCCN2C(N)=O)cc1 (configuration not stated),1.7
17,CC(C)(CN1CCC(Cc2cccc(C(=O)O)c2)C1)N1CCOCC1 (configuration not stated),3.98
18,NC(=O)c1ccc(OCC(=O)NS(=O)(=O)c2ccc3c(c2)CCC3)cc1,-8.89
19,NS(=O)(=O)c1cc(C(=O)N2CCCC(n3ccnc3)C2)cs1 (configuration not stated),-11.3
20,CCc1n[nH]c(C2CN(C(=O)CCOCC(F)(F)F)CCO2)n1 (configuration not stated),10.4
21,Cc1csc2cc(C(=O)NC3CCCC3)cnc12,3.13
22,OCCCN(CCc1cccc(F)c1)C1CC1,-8.9
23,O=C(Nc1ccc(OCc2cccc(F)c2)c(F)c1)C1COCCO1 (configuration not stated),74.4

row,SMILES,cytotoxicity at 10 µM [%]
1,O=C1C[C@@H]2CCN(Cc3ccccc3)C[C@@H]2CCN1c1ccccc1,3.16
2,Cc1cc(-c2cnc(N3CCSCC3)nc2C(C)C)on1,16.8
3,CN(C)CCN(CC1CCCO1)C(=O)Cc1cn2ccccc2n1 (configuration not stated),-2.96
4,Cc1nn(C)c(C)c1C1CCCN1CC(=O)N(C)c1nccs1 (configuration not stated),-1.32
5,COCCN1C[C@@H]2CN(c3ncccn3)C[C@@H]2C1=O,-11.9
6,O=C(c1ccncc1)N1CCC2(COc3ncccc3S(=O)(=O)N2)C1 (configuration not stated),9.62
7,CCN1CCN(C2CCN(Cc3nc(CCOC)no3)CC2)C1=O,-9.44
8,COCc1nc(C(=O)NS(=O)(=O)c2cc(Br)ccc2C)cs1,-1.66
9,CCc1noc(CNc2c(F)cccc2-n2cccn2)n1,-5.14
10,CCn1cc(CN2CCCN(C(=O)c3sc(C)nc3C)CC2)cn1,-14.4
11,COc1ccccc1CC(=O)N1CCC(NCc2ccc(C)o2)CC1,-5.28
12,CN1CCCN(C(=O)c2cccn2-c2ccc3c(c2)OCCO3)CC1,1.03
13,CCCS(=O)(=O)NC(=O)c1sc(C2CCCC2)nc1C,0.521
14,Cc1nc(CN2CCc3cncnc3C2)oc1C,-12
15,O=C(CN1CCC(c2cc(=O)n3c(n2)CCCCC3)CC1)N1CCCC1,4.62
16,CCN1Cc2c(C(=O)NCC3CC3)ncn2-c2ccccc2S1(=O)=O,-12.2
17,Cn1cc(C(=O)N2CCCC(n3cccn3)C2)c2ccccc21 (configuration not stated),5.2
18,Cc1oc(-c2ccco2)nc1CN1CCCC(Cn2cncn2)C1 (configuration not stated),-23.5
19,CC(C)OCc1nn(C)c2c1CCN(CC1CC1)C2,4.91
20,Cc1nc(C)n(CC2CN(c3nnc(C)c(C)c3C#N)CCO2)n1 (configuration not stated),-0.00964
